NR2E3 ag-1: activates human NR2E3 receptor; CHO-S Gal4-NCOR/VP16-NR2E3 two-hybrid, luciferase; Q9Y5X4; hit rate 0.35% among 360,000; inhibition of corepressor binding, % at 3.98 µM;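 active = inhibition above the mean of all tested compounds plus 3 SD, cut at about 70% in these data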;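 note: 0% = DMSO with NR2E3 transfected cells and 100% = cells lacking NR2E3 construct; higher means lower luciferase signal from less NR2E3 corepressor binding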
Target sequence (Q9Y5X4 whole entry, looked up, the tested form may be a part): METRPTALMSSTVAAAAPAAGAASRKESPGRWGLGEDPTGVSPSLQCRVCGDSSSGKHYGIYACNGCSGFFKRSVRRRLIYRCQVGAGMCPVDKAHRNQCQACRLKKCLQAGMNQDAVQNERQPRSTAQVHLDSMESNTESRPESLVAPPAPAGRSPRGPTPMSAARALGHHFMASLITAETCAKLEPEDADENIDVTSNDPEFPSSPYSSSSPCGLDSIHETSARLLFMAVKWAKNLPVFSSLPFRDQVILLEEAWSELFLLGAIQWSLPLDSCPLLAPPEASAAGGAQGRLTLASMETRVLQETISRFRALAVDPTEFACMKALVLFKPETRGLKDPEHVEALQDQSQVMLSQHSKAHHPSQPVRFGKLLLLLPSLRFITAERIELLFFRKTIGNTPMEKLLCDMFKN
697 NFkB inh: lowers PMA/ionomycin-induced NF-kB signal in 697 B cells; 697 B-cell NF-kB luciferase reporter, 16 h; inhibition, % at 4 µM; AID 435022; hit rate 0.33% among 330,000; in the data active = inhibition above about 35%
GalR3 antag: blocks the human galanin receptor 3 | HEK293 GalR3-CNG cAMP membrane potential fluorescence; galR3 body fused to GalR1 C-terminus | inhibition, % at 3 µM | hit rate 0.44% among 360,000 | AID 651719;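 active = inhibition above the screen-wide average plus 3 SD, cut at about 13% in these data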;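 note: forskolin and galanin both at EC90 stimulate the cells; cAMP rise reported by CNG channel membrane potential dye signal; 0% = forskolin plus galanin with DMSO and 100% = forskolin alone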
Jurkat NFkB inh: inhibitors of the PMA/ionomycin-induced NF-kB reporter in Jurkat cells | inhibition, % at 4 µM | PMA/ionomycin-induced NF-kB luciferase reporter, luminescence | hit rate 0.53% among 330,000 | AID 435003; in the data active = inhibition above about 50%
NR2E3 ag-2: NR2E3 (human) agonism; hit rate 0.12% among 320,000; inhibition of corepressor binding, % at 4.78 µM; GST-NR2E3/biotin-RetCOR TR-FRET, 1536-well; Q9Y5X4;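 active = percent inhibition above the cutoff of mean plus 3 SD of all tested compounds, set per screening campaign, cut at about 20% in these data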;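 note: 0% = DMSO wells and 100% = biotin wells as full block of FRET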
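Material: NR2E3–RetCOR corepressor complex / Amount: 1.35 nM GST-NR2E3 / Medium: Tris pH 7.5 / Compound: single nominal compound dose of 4.8 µM / Incubation: 5 h at 4 °C / Technique: TR-FRET, Eu(K)-anti-GST donor, streptavidin-D2 acceptor, ex 340, em 617/671 nm / Read-out basis: percent loss of FRET ratio relative to control wells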
JMJD2C inh: human JMJD2C demethylase inhibition; Q9H3R0; GST-JMJD2C(1-420) H3K9me3 demethylation, DELFIA europium; inhibition, % at 2.35 µM; hit rate 0.069% among 330,000; AID 2099;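 active = more than half of a compound's replicate wells show inhibition beyond 50%, single wells judged on their own value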;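 note: signal counts dimethyl H3K9 product captured on neutravidin plate; 0% = median of DMSO wells and 100% = 0.3 times that DMSO median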
Jurkat NFkB conf: inhibitors of the PMA/ionomycin-induced NF-kB reporter in Jurkat cells, retest. shares compounds with Jurkat NFkB inh. Jurkat NF-kB luciferase, 16 h. inhibition, % at 4 µM. hit rate 27% among 2,700;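 active = inhibition reaching about 45% at 4 µM in either replicate, limit read from the data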;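 note: plate controls were PMA/ionomycin stimulated DMSO wells for no effect and unstimulated DMSO wells for full effect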
An asterisk follows results filed as active; . = no result given. An excerpt weighted towards active compounds, which were near 1.5% of everything screened.

SMILES	NR2E3 ag-1	697 NFkB inh	GalR3 antag	Jurkat NFkB inh	NR2E3 ag-2	JMJD2C inh	Jurkat NFkB conf
Nc1nc(Nc2ccccc2F)nc(N2CCOCC2)c1[N+](=O)[O-]	2.5	2.6	-2.2	-11.6	0.1	-6.9	.
O=C1Nc2ccc(S(=O)(=O)NCC3CCCO3)c3cccc1c23 (stereo not drawn)	-9.2	6.4	-0.9	-8.4	-3.0	-6.0	.
COC(=O)c1[nH]c2c(c1C)C(=O)CC(c1cccs1)C2 (stereo not drawn)	15.5	0.0	1.9	55.9*	-0.4	4.9	53.8*
COc1cc(NC(=O)c2n[nH]c(=O)c3ccccc23)cc(OC)c1	12.8	2.9	-5.3	-5.5	-1.8	-5.3	.
CCc1ccc(N(C(=O)c2snc(C(N)=O)c2N)C(C(=O)NCCC(C)C)c2c[nH]c3ccccc23)cc1 (stereo not drawn)	-16.5	9.8	-4.5	10.8	-1.6	-6.8	.
CCOC(=O)COc1cccc2c(=O)n(CC(=O)NCc3ccccc3)ccc12	-21.3	-6.2	8.4	63.2*	-2.6	-2.3	49.5
O=C(c1cc(-c2ccncc2)nc2c(Cl)cccc12)N1CCN(c2ccccc2F)CC1	-30.2	1.0	-5.0	59.9*	2.9	4.1	36.4
COc1ccccc1CNc1nc(NCC2CC2)nc2ccsc12	12.8	.	-5.8	.	.	.	.
CCCCn1c(N)c(N(CCC(C)C)C(=O)COC(=O)c2ccc3ccccc3c2)c(=O)[nH]c1=O	29.0	-1.9	-2.5	6.6	.	.	.
O=C(Cc1c(Cl)cccc1Cl)Nc1ccncc1Cl	22.2	-31.8	-4.4	8.0	3.9	9.0	.
Cc1cccc(N2CCN(C(=O)c3c(-c4ccccc4Cl)noc3C)CC2)c1C	0.1	-4.9	-0.6	67.0*	0.8	1.1	51.0*
CCOc1cccc(/C=N/Nc2ccc(S(=O)(=O)N(CC)CC)cn2)c1O	-44.2	-34.2	-5.3	60.3*	3.9	1.9	45.7
Cc1ccc(-c2nc3sc4c(c3c(=O)n2N)CCCC4)cc1	-154.3	-192.3	-5.9	-187.8	0.1	-0.3	-121.9
COc1ccc(NC(=S)NCCc2ccccc2)c(OC)c1	6.1	10.3	-10.1	-6.4	1.8	-4.2	.
CC(=O)N1c2ccc(S(=O)(=O)N3CCC(C(=O)Nc4ccccn4)CC3)cc2CC1C (stereo not drawn)	5.9	2.8	-6.8	4.6	-0.1	4.4	.
Cc1cc(C)c2nc(C(F)(F)F)c(C#N)c(N)c2c1	8.9	-14.6	-4.0	2.2	2.5	1.5	.
CCCCC(=O)NNC(=S)NC(=O)c1ccc(C)cc1	-35.0	1.5	0.0	-4.5	0.3	-23.1	.
O=C(O)c1ccccc1NS(=O)(=O)c1cccc(C(F)(F)F)c1	13.2	4.7	-4.9	13.6	2.6	-21.0	.
CCN(C(=O)CC(C)C)c1nnc(Cn2nnc3ccccc32)s1	-3.9	-20.0	-4.9	12.5	5.3	-1.0	.
Cc1ccc(CNc2nc(NC(C)C)nc3ccsc23)c(C)c1	-25.7	.	-6.2	.	.	.	.
CC(=O)Nc1nc2c(s1)CCc1ccccc1-2	-22.8	17.5	-1.9	-8.9	1.3	-1.2	.
COc1ccc(C(=O)NCCSc2ccccc2)cc1	-146.2	-204.0	6.3	-212.4	-0.6	-11.4	-98.6
OCC[C@@H]1C[C@H](O)[C@@H](O)[C@]2(OCCc3cc(Cl)ccc32)O1	-13.0	.	-5.0	.	.	.	.
COc1ccc([C@H]2CC(=O)C=C(c3cc(C)ccc3OC)C2)cc1	-39.9	-12.4	-5.5	57.5*	-0.1	1.6	25.6
CCCc1cc(C(=O)N/N=C/c2ccc(CC)s2)c2ccccc2n1	-85.2	-30.5	11.4	56.2*	-0.1	-1.6	48.2
Cn1cc(C(=O)N/N=C/c2c(O)ccc3ccccc23)ccc1=O	2.9	14.1	-8.4	58.5*	-3.0	0.9	75.8*

From PubChem
